In ChEMBL document CHEMBL1147085, “Metabolism and pharmacokinetics of a novel Src kinase inhibitor TG100435 ([7-(2,6-dichloro-phenyl)-5-methyl-benzo[1,2,4]triazin-3-yl]-[4-(2-pyrrolidin-1-yl-ethoxy)-phenyl]-amine) and its active N-oxide metabolite TG100855 …” (Drug Metab Dispos, 2007):

Key:
[1] = AUC (0 to infinity) in BALB/c mouse at 5 mg/kg, iv; format: ADME, organism-based; parameters: time infinity, dose 5 mg/kg, route intravenous; conditions: plasma
Procedure, shortened: (§1)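 Male BALB/c mice (~25 g); fasted overnight for single p.o. dosing, not fasted for i.v. or i.p. dosing. Composite blood sampling, n=3 per time point: 5, 15, 30 min, 1, 3, 6, 24, 48 hr after i.v. dose; 0.5, 1, 3, 5, 8, 24, 30, 48 hr after p.o. or i.p. dose. Heparinized plasma, both parent and N-oxide measured by LC/MS/MS (MRM 494.2/98.1 and 510.2/98.1); non-compartmental analysis, AUC by linear trapezoidal rule.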

[2] = Tmax in Sprague-Dawley rat at 25 mg/kg, po; format: ADME, organism-based; parameters: dose 25 mg/kg, route oral; conditions: in vivo
[3] = AUC (0 to infinity) in Sprague-Dawley rat at 30 mg/kg, po; format: ADME, organism-based; parameters: time infinity, dose 30 mg/kg, route oral; conditions: plasma
[4] = Bioavailability in Sprague-Dawley rat at 25 mg/kg, po; format: ADME, organism-based; conditions: in vivo
[5] = Clearance in Beagle dog at 5 mg/kg, iv; format: ADME, organism-based, Canis lupus familiaris; parameters: dose 5 mg/kg, route intravenous; conditions: in vivo
[6] = AUC (0 to infinity) in BALB/c mouse at 25 mg/kg, po; format: ADME, organism-based; parameters: time infinity, dose 25 mg/kg, route oral; conditions: plasma; procedure, shortened: as §1
[7] = AUC (0 to infinity) in BALB/c mouse at 40 mg/kg, po; format: ADME, organism-based; parameters: time infinity, dose 40 mg/kg, route oral; conditions: plasma; procedure, shortened: as §1
[8] = Drug level in BALB/c mouse plasma at 5 mg/kg, iv; format: ADME, organism-based; parameters: dose 5 mg/kg, route intravenous; procedure, shortened: as §1
[9] = Drug level in Sprague-Dawley rat plasma at 5 mg/kg, iv; format: ADME, organism-based; parameters: dose 5 mg/kg, route intravenous
[10] = AUC (0 to last) in BALB/c mouse at 25 mg/kg, po; format: ADME, organism-based; parameters: time 0 - last, dose 25 mg/kg, route oral; conditions: plasma; procedure, shortened: as §1
[11] = Half life in Sprague-Dawley rat at 5 mg/kg, iv; format: ADME, organism-based; parameters: dose 5 mg/kg, route intravenous; conditions: in vivo
[12] = Cmax in BALB/c mouse at 25 mg/kg, po; format: ADME, organism-based; parameters: dose 25 mg/kg, route oral; conditions: in vivo; procedure, shortened: as §1
Canis familiaris = test: Bioavailability in Beagle dog assessed as AUC of ([7-(2,6-Dichloro-phenyl)-5-methyl-benzo[1,2,4]triazin-3-yl]-{4-[2-(1-pyrrolidin-1-yl-ethoxy)-phenyl]-amine) at 25 mg/kg, po; format: ADME, organism-based, Canis lupus familiaris; conditions: in vivo
[13] = Volume of distribution in Beagle dog at 5 mg/kg, iv; format: ADME, organism-based, Canis lupus familiaris; parameters: dose 5 mg/kg, route intravenous; conditions: in vivo
[14] = Volume of distribution in BALB/c mouse at 5 mg/kg, iv; format: ADME, organism-based; parameters: dose 5 mg/kg, route intravenous; conditions: in vivo
[15] = AUC (0 to infinity) in Sprague-Dawley rat at 5 mg/kg, iv; format: ADME, organism-based; parameters: time infinity, dose 5 mg/kg, route intravenous; conditions: plasma
[16] = Half life in BALB/c mouse at 5 mg/kg, iv; format: ADME, organism-based; parameters: dose 5 mg/kg, route intravenous; conditions: in vivo; procedure, shortened: as §1
[17] = Clearance in BALB/c mouse at 5 mg/kg, iv; format: ADME, organism-based; parameters: dose 5 mg/kg, route intravenous; conditions: in vivo; procedure, shortened: as §1
[18] = Volume of distribution in Sprague-Dawley rat at 5 mg/kg, iv; format: ADME, organism-based; parameters: dose 5 mg/kg, route intravenous; conditions: in vivo
[19] = Drug level in Beagle dog plasma at 5 mg/kg, iv; format: ADME, organism-based, Canis lupus familiaris; parameters: dose 5 mg/kg, route intravenous
[20] = AUC (0 to last) in Sprague-Dawley rat at 25 mg/kg, po; format: ADME, organism-based; parameters: time 0 - last, dose 25 mg/kg, route oral; conditions: plasma
[21] = AUC (0 to infinity) in Sprague-Dawley rat at 25 mg/kg, po; format: ADME, organism-based; parameters: time infinity, dose 25 mg/kg, route oral; conditions: plasma
[22] = Half life in Beagle dog at 5 mg/kg, iv; format: ADME, organism-based, Canis lupus familiaris; parameters: dose 5 mg/kg, route intravenous; conditions: in vivo
[23] = Bioavailability in Beagle dog at 25 mg/kg, po; format: ADME, organism-based, Canis lupus familiaris; conditions: in vivo
[24] = AUC (0 to infinity) in Beagle dog at 25 mg/kg, po; format: ADME, organism-based, Canis lupus familiaris; parameters: time infinity, dose 25 mg/kg, route oral; conditions: plasma
[25] = AUC (0 to infinity) in Beagle dog at 5 mg/kg, iv; format: ADME, organism-based, Canis lupus familiaris; parameters: time infinity, dose 5 mg/kg, route intravenous; conditions: plasma
[26] = AUC (0 to last) in Beagle dog at 25 mg/kg, po; format: ADME, organism-based, Canis lupus familiaris; parameters: dose 25 mg/kg, route oral, time 0 - last; conditions: plasma
[27] = Cmax in Beagle dog at 25 mg/kg, po; format: ADME, organism-based, Canis lupus familiaris; parameters: dose 25 mg/kg, route oral; conditions: in vivo
[28] = Clearance in Sprague-Dawley rat at 5 mg/kg, iv; format: ADME, organism-based; parameters: dose 5 mg/kg, route intravenous; conditions: in vivo

AUC(0-inf) [1]: 4140 ng·h/mL | Tmax [2]: 8 h | AUC(0-inf) [3]: 8120 ng·h/mL | bioavailability [4]: 23% | clearance [5]: 14.5 mL/min/kg | AUC(0-inf) [6]: 15300 ng·h/mL | AUC(0-inf) [7]: 35100 ng·h/mL | C0 [8]: 873 ng/mL | C0 [9]: 1650 ng/mL | AUC(0-t) [10]: 15000 ng·h/mL | half-life [11]: 8.9 h | Cmax [12]: 618 ng/mL | AUC (Canis familiaris): 6470 ng·h/mL | Vd [13]: 18.7 L/kg | Vd [14]: 9.4 L/kg | AUC(0-inf) [15]: 7030 ng·h/mL | half-life [16]: 5.4 h | clearance [17]: 20.1 mL/min/kg | Vd [18]: 9.4 L/kg | C0 [19]: 1660 ng/mL | AUC(0-t) [20]: 7980 ng·h/mL | AUC(0-inf) [21]: 8010 ng·h/mL | half-life [22]: 15.1 h | bioavailability [23]: 10.7% | AUC(0-inf) [24]: 3110 ng·h/mL | AUC(0-inf) [25]: 5800 ng·h/mL | AUC(0-t) [26]: 2540 ng·h/mL | Cmax [27]: 102 ng/mL | clearance [28]: 12.7 mL/min/kg
SMILES: Cc1cc(-c2c(Cl)cccc2Cl)cc2nnc(Nc3ccc(OCCN4CCCC4)cc3)nc12
